Drawing on ChEMBL document CHEMBL3994624, “Antimalarial Pyrido[1,2-a]benzimidazoles: Lead Optimization, Parasite Life Cycle Stage Profile, Mechanistic Evaluation, Killing Kinetics, and in Vivo Oral Efficacy in a Mouse Model” (J Med Chem, 2017), this text covers Activity and MSD for one compound.

Holding throughout (assay type): functional
Assay [1] has as its system Plasmodium berghei. Nature of the assay: Antimalarial activity against GFP-fused Plasmodium berghei ANKA infected in mouse assessed as reduction in parasitemia at 25 mg/kg, po administered once daily for 4 days by flow cytometry relative to control. Also noted: scale not given: the % may be the effect or the level left.
Assay [2] relates to Plasmodium berghei. Nature of the assay: Antimalarial activity against GFP-fused Plasmodium berghei ANKA infected in mouse assessed as mouse mean survival days at 25 mg/kg, po administered once daily for 4 days.
The subject of assay [3] is Plasmodium berghei. Nature of the assay: Antimalarial activity against GFP-fused Plasmodium berghei ANKA infected in mouse assessed as reduction in parasitemia at 3 mg/kg, po administered once daily for 4 days by flow cytometry relative to control. Further details: scale not given: the % may be the effect or the level left. An outline of the steps: (§1)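 P. berghei-infected mice, 3 per group. Compound formulated in 90/10 Tween80/ethanol (v/v), diluted 10-fold with water, given orally once daily at 4, 24, 48 and 72 h post-infection. Outcomes: % parasitemia reduction versus untreated control, mean survival days, and cured/infected. Mice with <40% reduction euthanized on day 4.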

In assay [4] the test system is Plasmodium berghei. Nature of the assay: Antimalarial activity against GFP-fused Plasmodium berghei ANKA infected in mouse assessed as reduction in parasitemia at 12.5 mg/kg, po administered once daily for 4 days by flow cytometry relative to control. Further details: scale not given: the % may be the effect or the level left.
Assay [5] has as its system Plasmodium berghei. As to the kind of experiment: Antimalarial activity against GFP-fused Plasmodium berghei ANKA infected in mouse assessed as mouse mean survival days at 3 mg/kg, po administered once daily for 4 days. An outline of the steps: (§2)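 P. berghei-infected mice (n=3 per dose) dosed orally once daily on 4 consecutive days at 4, 24, 48 and 72 h after infection; compound in 90/10 Tween80/ethanol (v/v) diluted 10-fold with water. Read-outs were % parasitemia reduction, mean survival time in days and cure; mice with <40% parasitemia reduction euthanized on day 4.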

The subject of assay [6] is Plasmodium berghei. Nature of the assay: Antimalarial activity against GFP-fused Plasmodium berghei ANKA infected in mouse assessed as mouse mean survival days at 6 mg/kg, po administered once daily for 4 days.
For assay [7], the system named is Plasmodium berghei. Nature of the assay: Antimalarial activity against GFP-fused Plasmodium berghei ANKA infected in mouse assessed as reduction in parasitemia at 6 mg/kg, po administered once daily for 4 days by flow cytometry relative to control. Also noted: scale not given: the % may be the effect or the level left.
Assay [8] deals with Plasmodium berghei. Nature of the assay: Antimalarial activity against GFP-fused Plasmodium berghei ANKA infected in mouse assessed as reduction in parasitemia at 50 mg/kg, po administered once daily for 4 days by flow cytometry relative to control. Further details: scale not given: the % may be the effect or the level left. An outline of the steps: as §1
Assay [9] has as its system Plasmodium berghei. As to the kind of experiment: Antimalarial activity against GFP-fused Plasmodium berghei ANKA infected in mouse assessed as mouse mean survival days at 50 mg/kg, po administered once daily for 4 days. An outline of the steps:
as §2

For assay [10], the system named is Plasmodium berghei. As to the kind of experiment: Antimalarial activity against GFP-fused Plasmodium berghei ANKA infected in mouse assessed as mouse mean survival days at 12.5 mg/kg, po administered once daily for 4 days.

Consider `CCNCCNc1cc(-c2ccc(C(F)(F)F)cc2)c(C#N)c2nc3ccccc3n12.Cl`, for which the Activity is recorded as 96% with Plasmodium berghei [1]; below 40% in the assay with Plasmodium berghei [3]; 81% with Plasmodium berghei [4]; 38% in the assay with Plasmodium berghei [7]; 96% in the assay with Plasmodium berghei [8]. For the same compound, the MSD was 14 days with Plasmodium berghei [2]; 4 days with Plasmodium berghei [5]; 7 days with Plasmodium berghei [6]; 14 days with Plasmodium berghei [9]; 14 days with Plasmodium berghei [10].
